HIV Env fusion: blocks HIV Env-driven cell-cell fusion | AID 651610 | 360,000 compounds, 1.1% hits | HeLa-JRFL Env/CEM21 cell fusion, luciferase | inhibition, % at 12.3 µM;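 active means mean replicate inhibition score of at least 50 and every replicate individually at or above 50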
Cneo AK release: causes C. neoformans cell lysis; lysis activity, % at 15 µM; 360,000 compounds, 0.2% hits; AID 651654; adenylate kinase release luminescence, 4 h; normalised: neutral wells 0, clomiphene wells 100;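 active means mean lysis activity across replicates of at least 80%, whatever share of replicates individually reach that level; inactive means mean lysis activity below 80%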
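Material – Cryptococcus neoformans yeast cells · Quantity – 5 × 10^6 yeast cells/mL · Buffer or medium – YPD medium · Compound – single dose · Timing – 4 h static compound exposure, 37 °C, read 1 h post-reagent · Signal – adenylate kinase release luminescence · Read-out basis – lysis from increased AK signal · Benchmarks – Clomiphene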
esBAF inh: SWI/SNF esBAF complex inhibition. mouse ES cells, Bmi1-luciferase knock-in reporter, 24 h; 100% = twice the neutral-well signal. reporter increase, % at 12.5 µM. 350,000 compounds, 2% hits; in the data active means activation above about 40%;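 further: a rise in the Bmi1 reporter signal indicates esBAF inhibition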
Wnt bcat act: Wnt/beta-catenin pathway activation; Wnt/beta-catenin reporter cell assay, activator, plate reader; activation, % at 9.35 µM; 300,000 compounds, 1.2% hits; in the data active means activation above about 30%, passing the limit was not always enough
ERAP1 inh: ERAP1 (human) enzyme inhibition; recombinant ERAP1, Leu-AMC fluorescence, 60 min; inhibition, % at 10.7 µM; 340,000 compounds, 0.15% hits; AID 652197;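 active means mean replicate inhibition of at least 30%, or all replicates individually reaching that 30% level; inactive means mean below 30% and not every replicate reaching it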
MITF act: increases MITF-driven TRPM1 promoter luciferase signal | 300,000 compounds, 0.75% hits | SK-MEL-5 TRPM1-promoter luciferase, 24 h; % of positive control, neutral wells = 0 | AID 588334 | activation, % at 12.5 µM;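 active means mean activation of at least 80% with every replicate also reaching 80%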
esBAF Ring1 qPCR: confirmation of esBAF inhibitors: Ring1 de-repression in mouse ESCs; 550 tested, under 10 active; mouse ESC E14, Ring1 mRNA RT-qPCR fold change; AID 743176; fold change at 33 µM; shares compounds with esBAF inh;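 active means Ring1 gene expression raised more than 2-fold over untreated cells in both replicates at either tested dose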;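 further: Ring1 transcript normalised to actin housekeeping signal by TaqMan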
esBAF Fgf4 qPCR: esBAF inhibition confirmed by Fgf4 repression | shares compounds with esBAF inh | mouse ESC E14, Fgf4 mRNA qPCR fold change; active compounds read low | Fgf4 expression fold change at 33 µM | 550 compounds, 4% hits;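 active means Fgf4 expression under 0.8 fold of control in both repeat measurements at one or both tested doses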;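 further: Fgf4 transcript normalised to actin in duplex TaqMan qPCR; cells exposed to compound for 24 h before lysis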
esBAF Bmi1 qPCR: esBAF inhibition confirmed by Bmi1 de-repression; shares compounds with esBAF inh; mouse ESE14 ES cells, Bmi1 mRNA qPCR fold; active compounds read high; fold change at 33 µM; 550 tested, under 10 active;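 active means Bmi1 expression fold change above 6 at either tested concentration, seen in replicate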;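 further: higher fold means more Bmi1 de-repression and stronger esBAF inhibition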
A549 tox SP: kills or reduces viability of A549 cells; cell viability change % (negative = cytotoxic), % at 25 µM, hits read low; 550 tested, under 10 active; AID 743188; A549 cytotoxicity, plate reader; shares compounds with esBAF inh; call rule not given here
HepG2 tox SP: HepG2 cell cytotoxicity at single point. shares compounds with esBAF inh. plate reader; active compounds read low. activity change, negative = inhibition, % at 25 µM. 550 compounds, 4% hits. AID 743189; in the data active means activity change below about -50%
HEK293 tox SP: HEK293 cell cytotoxicity at single point. plate reader. AID 743190. shares compounds with esBAF inh. activity change, negative = inhibition, % at 25 µM, hits read low. 550 compounds, 3% hits; in the data active means activity change below about -38%, passing the limit was not always enough
Numbers stand for hits; . = inactive; ? = inconclusive; / = no result shown. This is a sample that favours compounds with a hit; in the whole collection about 3.5% have one here.

SMILES	HIV Env fusion	Cneo AK release	esBAF inh	Wnt bcat act	ERAP1 inh	MITF act	esBAF Ring1 qPCR	esBAF Fgf4 qPCR	esBAF Bmi1 qPCR	A549 tox SP	HepG2 tox SP	HEK293 tox SP
O=C1CC(c2ccccc2)Cc2nc(N3CCc4ccccc4C3)ncc21 (stereo unspecified)	.	/	/	/	/	/	/	/	/	/	/	/
Cc1ccc(O)c(NC(=O)c2ccc3c(c2)C(=O)N(CC(C)C)C3=O)c1	.	.	57.3	.	.	/	.	.	.	.	.	.
Cc1ccc(Nc2nc(Cl)nc(NC(C)(C)C)n2)cc1	.	.	77	.	.	100	.	?	.	.	.	.
COc1ccc(S(=O)(=O)N(C)C[C@@H]2Oc3ccc(NS(=O)(=O)c4ccc(F)cc4)cc3C(=O)N([C@H](C)CO)C[C@H]2C)cc1	.	.	.	/	.	/	/	/	/	/	/	/
CN(C)N=Nc1ccc(S(N)(=O)=O)cc1	.	.	.	.	.	.	/	/	/	/	/	/
COc1ccc(-c2cc(C(=O)Nc3cccnc3)no2)cc1OC	.	.	65	.	.	87	.	?	.	.	.	.
Oc1ccc(Cl)cc1N=Nc1ccccc1	.	.	.	.	.	/	/	/	/	/	/	/
Cc1ncc(CO)c(/C=N/NC(=O)c2ccc(O)cc2)c1O	.	/	/	.	/	.	/	/	/	/	/	/
C[C@@H]1CN([C@H](C)CO)C(=O)CCCn2nncc2CO[C@@H]1CN(C)Cc1ccccc1	.	.	.	/	.	/	/	/	/	/	/	/
COc1cc(CNc2ccc(S(N)(=O)=O)cc2)ccc1OCc1ccccc1F	.	.	96.0	.	.	/	.	.	.	.	.	.
Clc1ccc(-c2csc(N3CCSCC3)n2)cc1	.	.	76	.	.	.	.	.	.	.	.	.
COc1ccc(-n2nc(C(=O)NCC(=O)N3CCN(c4ccccc4)CC3)c3ccccc3c2=O)c(OC)c1	.	.	.	.	.	97.5	.	.	.	.	.	.
C[C@@H]1CN([C@@H](C)CO)C(=O)c2cccc(NC(=O)Nc3ccc(C(F)(F)F)cc3)c2O[C@H]1CN(C)S(=O)(=O)c1ccccc1	.	/	.	/	/	/	/	/	/	/	/	/
O=C(c1cc(-c2ccc(F)cc2)on1)N1CCCC1	.	.	.	/	/	.	/	/	/	/	/	/
C[C@@H]1CN([C@@H](C)CO)C(=O)c2cc(NS(=O)(=O)c3cn(C)cn3)ccc2O[C@@H](C)CCCCO[C@H]1CN(C)Cc1ccncc1	.	.	.	/	.	/	/	/	/	/	/	/
COc1ccc2c(c1)nc(-c1cccc(Br)c1)c(=O)n2C(c1ccccn1)c1nc2ccccc2[nH]1 (stereo unspecified)	.	.	72	.	/	/	.	.	.	.	.	.
Cn1cnc(S(=O)(=O)N2CCCCC2c2cc(C(=O)Nc3ccccc3Cl)no2)c1 (stereo unspecified)	.	.	.	.	.	/	/	/	/	/	/	/
CO[C@H]1CN(C)C(=O)c2cc(NC(=O)C3CC3)ccc2OC[C@H](C)N(CCc2ccccc2)C[C@@H]1C	.	.	.	/	/	/	/	/	/	/	/	/
CO[C@@H](CN(C)C(=O)c1cnccn1)[C@H](C)CN([C@@H](C)CO)S(=O)(=O)c1ccc(C)cc1	/	.	.	/	.	/	/	/	/	/	/	/
Fc1ccc(Cn2nnc(-c3ccc(CN4CCOCC4)cc3)n2)cc1	.	.	.	.	/	/	/	/	/	/	/	/

High-throughput results from PubChem.
